One series deals with NCI-N87. Description: Cytotoxicity against human NCI-N87 cells after 72 hrs by MTT assay. The series is classed as functional, cell-based. The conditions noted are these: NCI-N87, 72 h. The gist of the method: (§1)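 MTT growth-inhibition assay in human HepG2 hepatocellular, NCI-N87 gastric and MCF-7 breast carcinoma lines, with a doxorubicin positive control. IC50 values are means ± SD from three individual experiments; >10.0 μM was taken as noncytotoxic.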
In general terms: Tetrazolium assays rely on reduction of a dye to a coloured formazan, in cell work by metabolically active cells.

Series [1] relates to RAW264.7. Description: Anti-inflammatory activity in mouse RAW264.7 cells assessed as inhibition of LPS-induced TNF-alpha production at 10 uM pretreated for 1 hr followed by LPS stimulation measured after 24 hrs by ELISA relative to control. Format: functional. Summed up:
(§2)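 LPS-stimulated RAW 264.7 macrophages, with IL-6 and TNF-α production read separately. Test concentrations were 0.4, 2, 10 and 50 μM, and dexamethasone was the reference drug. Results are given as percent inhibition of cytokine production.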
(An ELISA detects its analyte on a solid surface through an enzyme-linked reagent.)

Series [2] concerns RAW264.7. Description: Anti-inflammatory activity in mouse RAW264.7 cells assessed as inhibition of LPS-induced IL-6 production at 50 uM pretreated for 1 hr followed by LPS stimulation measured after 24 hrs by ELISA relative to control. Format: functional. Summed up: as §2
The next series has as its system MCF7. As to the kind of experiment: Cytotoxicity against human MCF7 cells after 72 hrs by MTT assay. Format: functional, cell-based. Particulars: MCF7, 72 h. The gist of the method: as §1
Series [3] can be described thus: Cytotoxicity against mouse RAW264.7 cells assessed as growth inhibition at 50 uM after 72 hrs by MTT assay relative to control. The series is classed as cell-based. Particulars: read-out: GI.
Series [4] relates to RAW264.7. As to the kind of experiment: Anti-inflammatory activity in mouse RAW264.7 cells assessed as inhibition of LPS-induced IL-6 production at 2 uM pretreated for 1 hr followed by LPS stimulation measured after 24 hrs by ELISA relative to control. Format: functional. The gist of the method: as §2
In the next series the test system is HepG2. As to the kind of experiment: Cytotoxicity against human HepG2 cells after 72 hrs by MTT assay. The series is classed as functional, cell-based. Particulars: HepG2, 72 h. The gist of the method: as §1
The subject of series [5] is RAW264.7. Description: Anti-inflammatory activity in mouse RAW264.7 cells assessed as inhibition of LPS-induced TNF-alpha production at 2 uM pretreated for 1 hr followed by LPS stimulation measured after 24 hrs by ELISA relative to control. Format: functional. The gist of the method: as §2
Series [6] concerns RAW264.7. As to the kind of experiment: Anti-inflammatory activity in mouse RAW264.7 cells assessed as inhibition of LPS-induced TNF-alpha production at 50 uM pretreated for 1 hr followed by LPS stimulation measured after 24 hrs by ELISA relative to control. The series is classed as functional. Summed up: as §2
For series [7], the system named is RAW264.7. As to the kind of experiment: Anti-inflammatory activity in mouse RAW264.7 cells assessed as inhibition of LPS-induced IL-6 production at 10 uM pretreated for 1 hr followed by LPS stimulation measured after 24 hrs by ELISA relative to control. The series is classed as functional. The gist of the method:
as §2

In series [8] the test system is RAW264.7. As to the kind of experiment: Anti-inflammatory activity in mouse RAW264.7 cells assessed as inhibition of LPS-induced TNF-alpha production at 0.4 uM pretreated for 1 hr followed by LPS stimulation measured after 24 hrs by ELISA relative to control. The series is classed as functional. The gist of the method:
as §2

In series [9] the test system is RAW264.7. As to the kind of experiment: Anti-inflammatory activity in mouse RAW264.7 cells assessed as inhibition of LPS-induced IL-6 production at 0.4 uM pretreated for 1 hr followed by LPS stimulation measured after 24 hrs by ELISA relative to control. The series is classed as functional. The gist of the method: as §2
Series [10] is described as follows: Cytotoxicity against mouse RAW264.7 cells assessed as growth inhibition at 10 uM after 72 hrs by MTT assay relative to control. The series is classed as cell-based. The conditions noted are these: read-out: GI.

We go through six compounds from ChEMBL document CHEMBL4002555, “Bioactive Pentacyclic Triterpenoids from the Leaves of Cleistocalyx operculatus” (J Nat Prod, 2016).

The IC50 is the point on the concentration scale where inhibition reaches its midpoint. The low end stands for greater potency, the high end for weaker potency.

Each structure is given as a SMILES string.

On to `CC1(C)CC[C@]2(C(=O)O)CC[C@]3(C)C(=C[C@@H](O)[C@@H]4[C@@]5(C)C[C@@H](O)[C@H](O)[C@@](C)(CO)[C@@H]5CC[C@]43C)[C@@H]2C1`, for which the IC50 in the series with NCI-N87, in the series on MCF7 and in the series with HepG2 was more than 10 µM throughout. The inhibition at 10 µM in the series with RAW264.7 [1] worked out at 57.7%; with RAW264.7 [7], 69.9%. In addition, the results for the inhibition at 50 µM with RAW264.7 [2] and in the series with RAW264.7 [6] were 74.9% and 65.6%, respectively. For the same compound, the inhibition at 72 h, 50 µM in series [3] is less than 5%. Also, the inhibition at 2 µM was 68.1% in the series on RAW264.7 [4] and 53.7% with RAW264.7 [5].
On to `CC1(C)CC[C@]2(C(=O)O)CC[C@]3(C)C(=CC(=O)[C@@H]4[C@@]5(C)C[C@@H](O)[C@H](O)[C@@](C)(CO)[C@@H]5CC[C@]43C)[C@@H]2C1`, for which the IC50 in the series on NCI-N87, in the series with MCF7 and in the series with HepG2 was more than 10 µM throughout. Further, the inhibition at 10 µM in the series with RAW264.7 [1] is less than 10%; in the series with RAW264.7 [7], 35.2%. The inhibition at 50 µM with RAW264.7 [2] worked out at 63%; in the series with RAW264.7 [6], 18.8%. The inhibition at 72 h, 50 µM in series [3] was less than 5%. In addition, the inhibition at 2 µM was 33.8% in the series on RAW264.7 [4] and less than 10% with RAW264.7 [5].
Regarding `C=C1CC[C@]2(C(=O)O)CC[C@]3(C)C(=C[C@@H](OC)[C@@H]4[C@@]5(C)C[C@@H](O)[C@H](O)[C@@](C)(CO)[C@@H]5CC[C@]43C)[C@@H]2[C@H]1C`, the half-inhibitory concentration (IC50) in the series with NCI-N87, with MCF7 and in the series on HepG2 was more than 10 µM in each case. In addition, the inhibition at 10 µM in the series on RAW264.7 [1] and in the series on RAW264.7 [7] was less than 50% each time. In addition, the inhibition at 50 µM with RAW264.7 [2] and in the series on RAW264.7 [6] was less than 50% throughout. Moreover, the inhibition at 0.4 µM in the series on RAW264.7 [8] and with RAW264.7 [9] was less than 50% each time. Further, the inhibition at 72 h, 50 µM in series [3] is less than 5%. For the same compound, the inhibition at 2 µM in the series on RAW264.7 [4] and in the series with RAW264.7 [5] was less than 50% each time.
Consider `CO[C@@H]1C=C2[C@@H]3CC(C)(C)CC[C@]3(C(=O)O)CC[C@@]2(C)[C@]2(C)CC[C@@H]3[C@](C)(C[C@@H](O)[C@H](O)[C@@]3(C)CO)[C@@H]12`, for which the IC50 in the series on NCI-N87, with MCF7 and with HepG2 was more than 10 µM each time. Moreover, the results for the inhibition at 10 µM in the series with RAW264.7 [1] and with RAW264.7 [7] were 54.1% and 64.8%, respectively. Besides, the inhibition at 50 µM in the series on RAW264.7 [2] was 68.8%; with RAW264.7 [6], 52.8%. In addition, the inhibition at 72 h, 50 µM in [3] is less than 5%. Also, the values for the inhibition at 2 µM in the series on RAW264.7 [4] and in the series with RAW264.7 [5] were 42.3% and 22%, respectively.
As for `C[C@H]1[C@H](C)CC[C@]2(C(=O)O)CC[C@]3(C)C(=CC[C@@H]4[C@@]5(C)C[C@@H](O)[C@H](O)C(C)(C)[C@@H]5CC[C@]43C)[C@H]12` [COROSOLIC ACID], the results for the half-inhibitory concentration (IC50) with NCI-N87, with MCF7 and with HepG2 were 4.4 µM, more than 10 µM and more than 10 µM, respectively. Moreover, the inhibition at 10 µM in the series on RAW264.7 [1] and in the series on RAW264.7 [7] was less than 50% throughout. Also, the inhibition at 50 µM in the series with RAW264.7 [2] and with RAW264.7 [6] was less than 50% each time. Moreover, the inhibition at 0.4 µM in the series on RAW264.7 [8] and in the series with RAW264.7 [9] was less than 50% throughout. Besides, the inhibition at 72 h, 10 µM in series [10] was less than 5%. For the same compound, the inhibition at 2 µM in the series with RAW264.7 [4] and in the series with RAW264.7 [5] was less than 50% throughout.
On to `CC1(C)CC[C@]2(C(=O)O)CC[C@]3(C)C(=CC[C@@H]4[C@@]5(C)C[C@@H](O)[C@H](O)C(C)(C)[C@@H]5CC[C@]43C)[C@@H]2C1` [MASLINIC ACID], for which the IC50 with NCI-N87, in the series on MCF7 and in the series on HepG2 was more than 10 µM in each case. In addition, the inhibition at 10 µM in the series with RAW264.7 [1] and in the series with RAW264.7 [7] was less than 50% throughout. The inhibition at 50 µM in the series with RAW264.7 [2] and in the series with RAW264.7 [6] was less than 50% in each case. Moreover, the inhibition at 0.4 µM in the series on RAW264.7 [8] and in the series on RAW264.7 [9] was less than 50% each time. Besides, the inhibition at 72 h, 10 µM in series [10] was less than 5%. The inhibition at 2 µM with RAW264.7 [4] and in the series on RAW264.7 [5] was less than 50% in each case.
